Compound activity: PubChem BioAssay, several laboratories
SR-BI uptake up – enhances SR-BI lipid uptake from DiI-HDL; hit rate 0.096% among 320,000; AID 504775; CHO ldlA[mSR-BI] cells, DiI-HDL uptake fluorescence, 3 h; 100 = double the neutral-control signal; activation, % at 12.5 µM;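 active = mean replicate activation of at least 60% and every replicate at or above 60%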;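 also: 0% = median plate neutral-control signal and 100% = twice that signal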
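Assay system: LDL receptor-deficient CHO ldlA cells overexpressing murine SR-BI / Medium: BSA-supplemented, HEPES-buffered Ham's F12, pH 7.4 / Probe or stimulus: DiI-labelled HDL at 10 µg/mL final / Timing: compound with DiI-HDL co-incubation, 3 h at 37 °C / Technique: bottom-read cell fluorescence after medium removal, ex 550/em 595 nm / Measure: HDL uptake via cellular fluorescence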
Vif inh – inhibitors of HIV Vif | hit rate 0.35% among 340,000 | AID 602346 | inhibition, % at 7.49 µM | HEK293T cells, Vif self-association by quenched fluorescence, imaging, 24 h; in the data active = inhibition above about 50%, passing the limit was not always enough
SR-BI HDL uptake – inhibitors of mouse SR-BI mediated HDL lipid uptake; inhibition, % at 12.5 µM; hit rate 0.96% among 320,000; Q61009; ldlA[mSR-BI] CHO cells, DiI-HDL uptake fluorescence, 3 h;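 active = mean replicate inhibition of at least 70% and a set share of replicates each scoring 70 or more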;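 also: 0% = median of neutral control wells and 100% = median of positive control wells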
NTR1 agonist – NTR1 (human) agonism. P30989. NTR1-U2OS beta-arrestin-GFP spot imaging, agonist mode. activation, % at 20 µM. hit rate 0.17% among 330,000;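 active = activation at or above 40% of the spot to cytoplasm intensity ratio, with at least 20 cells analyzed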;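 also: 0% = DMSO without peptide and 100% = 100 nM NTR1 peptide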
Target sequence (P30989 whole entry, looked up): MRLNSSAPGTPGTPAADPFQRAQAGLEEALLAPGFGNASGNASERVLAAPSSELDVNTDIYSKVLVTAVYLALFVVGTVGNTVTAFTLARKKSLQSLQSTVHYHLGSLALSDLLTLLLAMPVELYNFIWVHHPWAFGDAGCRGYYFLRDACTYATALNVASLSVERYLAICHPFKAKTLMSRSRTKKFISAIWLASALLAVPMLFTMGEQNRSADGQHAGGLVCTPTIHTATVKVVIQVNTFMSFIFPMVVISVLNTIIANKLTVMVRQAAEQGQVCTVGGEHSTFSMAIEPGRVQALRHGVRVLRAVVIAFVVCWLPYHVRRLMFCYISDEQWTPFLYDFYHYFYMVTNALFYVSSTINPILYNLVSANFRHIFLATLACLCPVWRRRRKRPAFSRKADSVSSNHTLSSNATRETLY
CaV13 FRET inh – Primary screen for inhibitors of IQ motif and Ca2+-dependent inactivation inhibitor domain binding in CACNA1D, Förster resonance energy transfer in living cells, …. HEK cells, CFP/YFP FRET ICDI-IQ, plate reader, 10 min; percent FRET-ratio fall versus neutral wells. inhibition, % at 12.3 µM. hit rate 0.098% among 340,000. AID 743397;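 active = mean replicate inhibition of at least 30% and at least 1% of replicates passing that level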;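 also: 0% = median of the neutral control wells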
V-ATPase pH – regulators of yeast V-ATPase proton transport; response, % at 10 µM; hit rate 0.37% among 350,000; S. cerevisiae, pHLuorin cytosolic pH fluorescence; in the data active = response mostly above about 7.3%, no sharp cut-off; inactive = mostly below about 5.4%; also: actives read high
Numbers without * were called inactive. Sampled rows, rich in hits. Any-hit rate of the full collection: about 1.7%.

O=C(NCCc1cccs1)c1ccc(Cl)cc1 was read as SR-BI uptake up 15, Vif inh -3, SR-BI HDL uptake -15, NTR1 agonist 1, CaV13 FRET inh -3 and V-ATPase pH -3.
`COc1ccc(S(=O)(=O)N2CCCOC2CNC(=O)C(=O)NCCCn2ccnc2)cc1OC` (stereo not given) gave SR-BI uptake up 71*, Vif inh 9, SR-BI HDL uptake -71, NTR1 agonist -1, CaV13 FRET inh 3 and V-ATPase pH -2.
For CON(c1nc(Cl)nc(N(C)C)n1)S(=O)(=O)c1ccc(C)cc1 the results were SR-BI uptake up -6, SR-BI HDL uptake 6, NTR1 agonist 4, CaV13 FRET inh -20 and V-ATPase pH 2.
`N=c1oc2cc(O)ccc2cc1C(=O)Nc1ccc(Br)cc1` gave SR-BI uptake up -7, Vif inh 0, SR-BI HDL uptake 7, NTR1 agonist 3, CaV13 FRET inh active and V-ATPase pH -2.
For CC(C)(C)c1ccc(C(=O)N2CCC(=O)N(C(CO)Cc3ccccc3)CC2)cc1 (stereo not given) the results were SR-BI uptake up 8, Vif inh -11, SR-BI HDL uptake -8, NTR1 agonist 6, CaV13 FRET inh 11 and V-ATPase pH 0.
CC(C)c1nnc(NC(=O)CCC(=O)NC2CCCCCCC2)s1 was read as SR-BI uptake up 2, SR-BI HDL uptake -2, NTR1 agonist 1, CaV13 FRET inh -9 and V-ATPase pH 4.
`COc1ccc(Br)cc1/C=C/C(=O)Nc1c(C)cccc1C` gave SR-BI uptake up -62, Vif inh -1, SR-BI HDL uptake 62, NTR1 agonist 1, CaV13 FRET inh -4 and V-ATPase pH -3.
COc1cc2ccccc2cc1C(=O)OCC(=O)N(CC(C)C)c1c(N)n(Cc2ccccc2)c(=O)[nH]c1=O was read as SR-BI uptake up -80, Vif inh 5, SR-BI HDL uptake 80*, NTR1 agonist 6, CaV13 FRET inh -6 and V-ATPase pH -1.
For COc1cccc(NC(=O)C/C(C)=N/NC(=O)c2ccccc2Cl)c1 the results were SR-BI uptake up 9, Vif inh 3, SR-BI HDL uptake -9, NTR1 agonist -1, CaV13 FRET inh -5 and V-ATPase pH 0.
Screening CC1CCN(CC(O)COC2CC(C)CCC2C(C)C)CC1 (stereo not given) returned SR-BI uptake up 11, Vif inh 2, SR-BI HDL uptake -11, NTR1 agonist 4, CaV13 FRET inh -4 and V-ATPase pH 3.
For Cc1c(Cl)cccc1-n1cnc(=O)c2ccccc21 the results were SR-BI uptake up 17, Vif inh 6, SR-BI HDL uptake -17, NTR1 agonist 5, CaV13 FRET inh -21 and V-ATPase pH 13*.
Screening CCC1CCc2c(sc(NC(=O)c3cccnc3)c2C(N)=O)C1 (stereo not given) returned SR-BI uptake up -59, Vif inh -11, SR-BI HDL uptake 77*, NTR1 agonist 3, CaV13 FRET inh -2 and V-ATPase pH 0.
COc1ccc(-c2csc(NC(=O)c3cccc(N4C(=O)CCC4=O)c3)n2)cc1OC was read as SR-BI uptake up -72, Vif inh -6, SR-BI HDL uptake 72*, NTR1 agonist 1, CaV13 FRET inh -15 and V-ATPase pH -2.
CCOC(=O)c1csc(N)c1-c1ccc([N+](=O)[O-])cc1 was read as SR-BI uptake up 69*, Vif inh inconclusive, SR-BI HDL uptake -69, NTR1 agonist 0, CaV13 FRET inh -19 and V-ATPase pH 5.
For C/C(=N\Nc1ccc([N+](=O)[O-])cc1)c1ccc(-n2nncc2C)cc1 the results were SR-BI uptake up -44, Vif inh 2, SR-BI HDL uptake 44, NTR1 agonist -2, CaV13 FRET inh -24 and V-ATPase pH -2.
For Cc1ccc(NC(=O)c2ccc(NCc3ccco3)c([N+](=O)[O-])c2)cc1Cl the results were SR-BI uptake up -36, Vif inh 82*, SR-BI HDL uptake 36, NTR1 agonist 18, CaV13 FRET inh -4 and V-ATPase pH -2.
Cc1ccc(C)c(NC(=O)C2(C)CC3c4ccccc4C2c2ccccc23)c1 (stereo not given) was read as Vif inh 1, NTR1 agonist -1 and V-ATPase pH 1.
For COc1ccc(NS(=O)(=O)c2ccc3oc(SC4CCOC4=O)nc3c2)cc1 (stereo not given) the results were SR-BI uptake up 14, Vif inh -1, SR-BI HDL uptake -14, NTR1 agonist 68* and V-ATPase pH 3.
For Cc1cc(-c2ccccc2)nc(N/N=C/c2ccc(O)cc2O)n1 the results were SR-BI uptake up -75, Vif inh -3, SR-BI HDL uptake inconclusive, NTR1 agonist 16, CaV13 FRET inh -4 and V-ATPase pH 4.
Screening O=C(Nc1ccc(C(=O)N2CCOCC2)cc1)c1cc(-c2cccnc2)nc2ccc(Br)cc12 returned SR-BI uptake up -81, Vif inh -4, SR-BI HDL uptake 81*, NTR1 agonist 1, CaV13 FRET inh -6 and V-ATPase pH -4.
For CCCOc1ccc(-c2c(C(=O)N/N=C/c3ccccc3)nnn2-c2nonc2N)cc1 the results were SR-BI uptake up -77, Vif inh 12, SR-BI HDL uptake 77*, NTR1 agonist 2, CaV13 FRET inh 0 and V-ATPase pH 0.
Screening CCOCCCNC(=O)c1cc2c(=O)n3cccc(C)c3nc2n1C returned SR-BI uptake up 10, Vif inh 22, SR-BI HDL uptake -10, NTR1 agonist 0, CaV13 FRET inh -7 and V-ATPase pH 16*.
For COc1ccc(C2=CSC(/N=C/c3ccc(F)cc3)=NN2)cc1 the results were SR-BI uptake up -75, Vif inh 3, SR-BI HDL uptake 75*, NTR1 agonist 0, CaV13 FRET inh -7 and V-ATPase pH 4.
CCCCc1c(C)nc(Nc2ccc(OC)cc2)[nH]c1=O was read as SR-BI uptake up 60*, Vif inh -3, SR-BI HDL uptake -60, NTR1 agonist 0, CaV13 FRET inh -5 and V-ATPase pH 4.
For C=C1C(=O)O[C@H]2C[C@]3(C)C([C@@H](OC(=O)/C(C)=C/C)[C@H]12)[C@](C)(O)CC[C@H]3O (stereo not given in full) the results were SR-BI uptake up 9, Vif inh 11, SR-BI HDL uptake -9, NTR1 agonist 1, CaV13 FRET inh -5 and V-ATPase pH 1.
For O=C(N/N=C/c1ccc([N+](=O)[O-])o1)c1cc(-c2ccncc2)nc2ccccc12 the results were SR-BI uptake up -41, Vif inh -9, SR-BI HDL uptake 41, NTR1 agonist 2, CaV13 FRET inh -8 and V-ATPase pH 6.
O=C(Nc1cccc(Cl)c1)c1ccc(NCCCN2CCOCC2)c([N+](=O)[O-])c1 was read as SR-BI uptake up -71, Vif inh 9, SR-BI HDL uptake 71*, NTR1 agonist 1 and V-ATPase pH -2.
CCOc1ccc(CCNC(=O)CSc2cc(=O)n(C)c3cc(Cl)ccc23)cc1OCC was read as SR-BI uptake up -36, Vif inh -18, SR-BI HDL uptake 36, NTR1 agonist 10, CaV13 FRET inh -7 and V-ATPase pH 2.
Screening O=C(NC(=S)Nc1ccc2[nH]c(=O)[nH]c2c1)c1ccccc1[N+](=O)[O-] returned SR-BI uptake up 6, Vif inh 10, SR-BI HDL uptake -6, NTR1 agonist 0, CaV13 FRET inh -6 and V-ATPase pH -1.
